Laboratory results published in ChEMBL document CHEMBL3745713, “Bromotyrosine-derived metabolites from an Indonesian marine sponge in the family Aplysinellidae (Order Verongiida)” (Bioorg Med Chem Lett, 2016).

Legend:
MCF7 [1] = assay: Cytotoxicity against human MCF7 cells assessed as cell growth at 25 uM measured at 72 hrs by CyQuant proliferation assay relative to control; assay type: functional; settings: MCF7, 72 h, read-out: Activity
[2] = Cytotoxicity against mouse NIH/3T3 cells assessed as cell growth at 25 uM measured at 72 hrs by CyQuant proliferation assay relative to control; assay type: cell-based, NIH3T3; settings: read-out: Activity
A549 [3] = assay: Cytotoxicity against human A549 cells assessed as cell growth at 25 uM measured at 72 hrs by CyQuant proliferation assay relative to control; assay type: functional; settings: A549, 72 h, read-out: Activity
[4] = Cytotoxicity against human A2780S cells assessed as cell growth at 25 uM measured at 72 hrs by CyQuant proliferation assay relative to control; assay type: functional; settings: A2780, 72 h, read-out: Activity
[5] = Cytotoxicity against human A2780S/CP5 cells assessed as cell growth at 25 uM measured at 72 hrs by CyQuant proliferation assay relative to control; assay type: functional; settings: A2780S/CP5, 72 h, read-out: Activity
[6] = Cytotoxicity against human U251MG cells assessed as cell growth at 25 uM measured at 72 hrs by CyQuant proliferation assay relative to control; assay type: functional; settings: U-251, 72 h, read-out: Activity
[7] = Cytotoxicity against human A2780S cells assessed as cell growth at 5 uM measured at 72 hrs by CyQuant proliferation assay relative to control; assay type: functional; settings: A2780, 72 h, read-out: Activity
Procedure, shortened: (§1)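 Single-concentration screen at 50 and 5 μM across the cancer lines and normal mouse NIH3T3 fibroblasts. Cell growth was read by CyQuant proliferation assay at 72 h. Values are expressed relative to DMSO-treated control. Done in triplicate, one experiment (n=1).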

[8] = Cytotoxicity against human A2780S/CP5 cells assessed as cell growth at 5 uM measured at 72 hrs by CyQuant proliferation assay relative to control; assay type: functional; settings: A2780S/CP5, 72 h, read-out: Activity; procedure, shortened: as §1
[9] = Cytotoxicity against human A2780S/CP5 cells assessed as cell growth at 50 uM measured at 72 hrs by CyQuant proliferation assay relative to control; assay type: functional; settings: A2780S/CP5, 72 h, read-out: Activity; procedure, shortened: as §1
MCF7 [10] = assay: Cytotoxicity against human MCF7 cells assessed as cell growth at 50 uM measured at 72 hrs by CyQuant proliferation assay relative to control; assay type: functional; settings: MCF7, 72 h, read-out: Activity; procedure, shortened: as §1
A549 [11] = assay: Cytotoxicity against human A549 cells assessed as cell growth at 5 uM measured at 72 hrs by CyQuant proliferation assay relative to control; assay type: functional; settings: A549, 72 h, read-out: Activity; procedure, shortened: as §1
[12] = target: Beta-secretase 1 (Homo sapiens) (UniProt P56817); assay: Inhibition of BACE1 (unknown origin) using BACE ED as substrate at 41.7 uM by EFC assay
MCF7 [13] = assay: Cytotoxicity against human MCF7 cells assessed as cell growth at 5 uM measured at 72 hrs by CyQuant proliferation assay relative to control; assay type: functional; settings: MCF7, 72 h, read-out: Activity; procedure, shortened: as §1
[14] = Cytotoxicity against mouse NIH/3T3 cells assessed as cell growth at 50 uM measured at 72 hrs by CyQuant proliferation assay relative to control; assay type: cell-based, NIH3T3; settings: read-out: Activity; procedure, shortened: as §1
[15] = Cytotoxicity against human A2780S cells assessed as cell growth at 50 uM measured at 72 hrs by CyQuant proliferation assay relative to control; assay type: functional; settings: A2780, 72 h, read-out: Activity; procedure, shortened: as §1
[16] = Cytotoxicity against human U251MG cells assessed as cell growth at 50 uM measured at 72 hrs by CyQuant proliferation assay relative to control; assay type: functional; settings: U-251, 72 h, read-out: Activity; procedure, shortened: as §1
[17] = Cytotoxicity against human U251MG cells assessed as cell growth at 5 uM measured at 72 hrs by CyQuant proliferation assay relative to control; assay type: functional; settings: U-251, 72 h, read-out: Activity; procedure, shortened: as §1
A549 [18] = assay: Cytotoxicity against human A549 cells assessed as cell growth at 50 uM measured at 72 hrs by CyQuant proliferation assay relative to control; assay type: functional; settings: A549, 72 h, read-out: Activity; procedure, shortened: as §1
[19] = Cytotoxicity against mouse NIH/3T3 cells assessed as cell growth at 5 uM measured at 72 hrs by CyQuant proliferation assay relative to control; assay type: cell-based, NIH3T3; settings: read-out: Activity; procedure, shortened: as §1
[20] = target: Beta-secretase 1 (Homo sapiens) (UniProt P56817); assay: Inhibition of BACE1 (unknown origin) using BACE ED as substrate at 42.6 uM by EFC assay
[21] = Cytotoxicity against human U251MG cells assessed as cell growth at 20 uM measured at 72 hrs by CyQuant proliferation assay relative to control; assay type: functional; settings: U-251, 72 h, read-out: Activity
[22] = Cytotoxicity against mouse NIH/3T3 cells assessed as cell growth at 20 uM measured at 72 hrs by CyQuant proliferation assay relative to control; assay type: cell-based; settings: nih3t3, 72 h
MCF7 [23] = assay: Cytotoxicity against human MCF7 cells assessed as cell growth at 20 uM measured at 72 hrs by CyQuant proliferation assay relative to control; assay type: functional; settings: MCF7, 72 h, read-out: Activity
[24] = Cytotoxicity against human A2780S cells assessed as cell growth at 20 uM measured at 72 hrs by CyQuant proliferation assay relative to control; assay type: functional; settings: A2780, 72 h, read-out: Activity
A549 [25] = assay: Cytotoxicity against human A549 cells assessed as cell growth at 20 uM measured at 72 hrs by CyQuant proliferation assay relative to control; assay type: functional; settings: A549, 72 h, read-out: Activity
[26] = Cytotoxicity against human A2780S/CP5 cells assessed as cell growth at 20 uM measured at 72 hrs by CyQuant proliferation assay relative to control; assay type: functional; settings: A2780S/CP5, 72 h, read-out: Activity
[27] = Cytotoxicity against human U251MG cells by CyQuant proliferation assay; assay type: functional, cell-based; settings: U-251
Procedure, shortened: (§2)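 CyQuant proliferation assay in A2780S, cisplatin-resistant A2780CP (SCP5) and U251MG cells. Cells were exposed to varying concentrations, maximum 50 μM, and compared with solvent-only treated cells. IC50 was determined from triplicates, two independent experiments (n=2).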

[28] = Cytotoxicity against human A2780S cells by CyQuant proliferation assay; assay type: functional, cell-based; settings: A2780; procedure, shortened: as §2
[29] = target: Beta-secretase 1 (Homo sapiens) (UniProt P56817); assay: Inhibition of BACE1 (unknown origin) using BACE ED as substrate at 42 uM by EFC assay
[30] = Cytotoxicity against human A2780S/CP5 cells by CyQuant proliferation assay; assay type: functional, cell-based; procedure, shortened: as §2
[31] = target: Beta-secretase 1 (Homo sapiens) (UniProt P56817); assay: Inhibition of BACE1 (unknown origin) using BACE ED as substrate at 31.4 uM by EFC assay
[32] = target: Beta-secretase 1 (Homo sapiens) (UniProt P56817); assay: Inhibition of BACE1 (unknown origin) using BACE ED as substrate at 30.6 uM by EFC assay
[33] = target: Beta-secretase 1 (Homo sapiens) (UniProt P56817); assay: Inhibition of BACE1 (unknown origin) using BACE ED as substrate at 39.6 uM by EFC assay
[34] = target: Beta-secretase 1 (Homo sapiens) (UniProt P56817); assay: Inhibition of BACE1 (unknown origin) using BACE ED as substrate at 41.9 uM by EFC assay
[35] = target: Beta-secretase 1 (Homo sapiens) (UniProt P56817); assay: Inhibition of BACE1 (unknown origin) using BACE ED as substrate at 48.3 uM by EFC assay
[36] = target: Beta-secretase 1 (Homo sapiens) (UniProt P56817); assay: Inhibition of BACE1 (unknown origin) using BACE ED as substrate at 31.8 uM by EFC assay

Sequence of Beta-secretase 1 (Homo sapiens) (P56817 whole entry): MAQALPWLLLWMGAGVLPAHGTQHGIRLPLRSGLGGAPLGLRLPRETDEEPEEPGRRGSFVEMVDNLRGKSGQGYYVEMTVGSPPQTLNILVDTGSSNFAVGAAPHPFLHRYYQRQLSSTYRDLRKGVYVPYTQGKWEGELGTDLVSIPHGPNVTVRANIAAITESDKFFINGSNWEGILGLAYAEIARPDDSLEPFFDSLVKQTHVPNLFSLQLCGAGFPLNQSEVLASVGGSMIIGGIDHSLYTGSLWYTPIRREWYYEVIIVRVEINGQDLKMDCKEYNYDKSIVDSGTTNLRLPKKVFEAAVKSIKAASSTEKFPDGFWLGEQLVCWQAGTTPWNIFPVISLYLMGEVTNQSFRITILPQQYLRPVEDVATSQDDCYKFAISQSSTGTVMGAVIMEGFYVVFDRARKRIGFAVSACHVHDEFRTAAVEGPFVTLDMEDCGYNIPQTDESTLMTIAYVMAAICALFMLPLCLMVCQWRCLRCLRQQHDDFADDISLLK

Row | SMILES | growth at 5 µM [7] [%] | growth at 5 µM [8] [%] | growth at 50 µM [9] [%] | growth at 50 µM (MCF7 [10]) [%] | growth at 5 µM (A549 [11]) [%] | growth at 5 µM (MCF7 [13]) [%] | viability at 72 h, 50 µM [14] [%] | growth at 50 µM [15] [%] | growth at 50 µM [16] [%] | growth at 5 µM [17] [%] | growth at 50 µM (A549 [18]) [%] | viability at 72 h, 5 µM [19] [%] | also measured
1 | O=C(CCCCCCC(=O)Nc1ccccc1)NO [VORINOSTAT] |  |  |  |  |  |  |  |  |  |  |  |  | growth at 25 µM (MCF7 [1]): 52%; viability at 72 h, 25 µM [2]: 46%; growth at 25 µM (A549 [3]): 51%; growth at 25 µM [4]: 23%; growth at 25 µM [5]: 18%; growth at 25 µM [6]: 20%
2 | COC1=C(Br)[C@@H](O)[C@]2(C=C1Br)CC(C(=O)NCCCOc1c(Br)cc(CCN)cc1Br)=NO2 [ARAPLYSILLIN 1] | 8 | 11 | 22 | 71 | 16 | 36 | 7 | 14 | 30 | 32 | 17 | 38 | inhibition [12]: 27%
3 | COc1c(Br)cc(C/C(=N\O)C(=O)NCCc2cc(Br)c(OCCCN)c(Br)c2)cc1Br | 81 | 78 | 12 | 26 | 92 | 95 | 16 | 11 | 24 | 107 | 24 | 105 | inhibition [20]: 62%
4 | COc1cc([C@@H]2c3cc4c(cc3[C@@H](O[C@@H]3O[C@@H]5CO[C@@H](C)O[C@H]5[C@H](O)[C@H]3O)[C@H]3COC(=O)[C@H]23)OCO4)cc(OC)c1O [ETOPOSIDE] |  |  |  |  |  |  |  |  |  |  |  |  | growth at 20 µM [21]: 21%; Activity [22]: 46%; growth at 20 µM (MCF7 [23]): 46%; growth at 20 µM [24]: 35%; growth at 20 µM (A549 [25]): 49%; growth at 20 µM [26]: 33%
5 | COc1c(Br)cc(C/C(=N\O)C(=O)NCCCOc2c(Br)cc(CCN)cc2Br)c(O)c1Br | 60 | 96 | 9 | 27 | 96 | 97 | 104 | 9 | 20 | 111 | 21 | 102 | IC50 [27]: 50 µM; IC50 [28]: 20 µM; inhibition [29]: 36%; IC50 [30]: 40 µM
6 | CCCCCCC(C)CCCCCCCC(=O)NCCc1cc(Br)c(OCCCNC(=O)C2=NO[C@@]3(C=C(Br)C(OC)=C(Br)[C@H]3O)C2)c(Br)c1 (stereo not given in full) | 85 | 109 | 79 | 101 | 89 | 104 | 95 | 87 | 97 | 99 | 105 | 94 | inhibition [31]: 70%
7 | CCCCC(C)CCC/C=C\CCCCCCC(=O)NCCc1cc(Br)c(OCCCNC(=O)C2=NO[C@@]3(C=C(Br)C(OC)=C(Br)[C@H]3O)C2)c(Br)c1 (stereo not given in full) | 82 | 105 | 66 | 104 | 98 | 105 | 98 | 76 | 90 | 98 | 104 | 100 | inhibition [32]: 60%
8 | COC1=C(Br)[C@@H](O)[C@]2(C=C1Br)CC(C(=O)NCCCOc1c(Br)cc(CCNC(=N)N)cc1Br)=NO2 | 78 | 45 | 8 | 24 | 85 | 98 | 25 | 12 | 32 | 94 | 48 | 100 | inhibition [33]: 40%
9 | COC1=C(Br)[C@@H](O)[C@]2(C=C1Br)CC(C(=O)NCCCOc1c(Br)cc(C(=O)O)cc1Br)=NO2 | 37 | 33 | 25 | 60 | 81 | 86 | 29 | 21 | 39 | 101 | 68 | 94 | inhibition [34]: 35%
10 | CNCCCOc1c(Br)cc(CCNC(=O)/C(Cc2ccc(O)c(Br)c2)=N/O)cc1Br | 82 | 94 | 51 | 69 | 97 | 100 | 105 | 26 | 40 | 111 | 64 | 99 | IC50 [27]: > 50 µM; IC50 [28]: > 50 µM; inhibition [35]: 48%; IC50 [30]: > 50 µM
11 | CCCCCCC(C)CCCCCCCCC(=O)NCCc1cc(Br)c(OCCCNC(=O)C2=NO[C@@]3(C=C(Br)C(OC)=C(Br)[C@H]3O)C2)c(Br)c1 (stereo not given in full) | 90 | 100 | 78 | 109 | 82 | 106 | 102 | 88 | 101 | 100 | 106 | 98 | 
12 | COC1=C(Br)[C@@H](O)[C@]2(C=C1Br)CC(C(=O)NCCCOc1c(Br)cc(CCNC(=O)CCCCCCCCCCCC(C)C)cc1Br)=NO2 | 77 | 68 | 48 | 64 | 88 | 103 | 95 | 18 | 80 | 98 | 85 | 88 | inhibition [36]: 57%
13 | CNCCCOc1c(Br)cc(CCNC(=O)/C(Cc2cc(Br)c(OC)c(Br)c2)=N/O)cc1Br | 11 | 29 | 10 | 58 | 42 | 50 | 3 | 13 | 30 | 17 | 11 | 101 | inhibition [29]: 74%
